From PubChem
CAL PDZ FP-1 – CAL PDZ peptide-binding inhibitors, primary screen, biochemical, fluorescence polarization, Cer-tagged CAL PDZ, HTS; Golgi-associated PDZ and coiled-coil motif-containing protein (Homo sapiens), Q9HD26; purified CAL PDZ, TMR-peptide fluorescence polarization, 1 h; inhibition, % at 20 µM; actives 0.02% (n = 330,000); AID 504414, 2011;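 active = highest replicate inhibition of at least 40%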;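 also: plate controls were DMSO neutral control wells for no effect and unlabeled competitor peptide control wells for full effect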
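Test system: tagged CAL PDZ domain / Buffer or medium: sodium phosphate/NaCl buffer pH 7.4 with TCEP, IgG, Thesit / Reagent: TMR-labelled reporter peptide T*-PRC34 bound in PDZ groove / Compound dosing: single point, 20 µM / Schedule: 1 h incubation at room temperature before polarization reading / Technique: fluorescence polarization (mP) / Benchmarks: unlabelled peptide, DMSO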
DDE Tn6 FP inh – inhibitors of Tn6 peptide binding to fibrin DD(E), primary screen, biochemical, fluorescence polarization, human fibrin, Tn6 probe. actives 0.21% (n = 370,000). inhibition, % at 8.3 µM. Fibrin DD(E) TRITC-Tn6 fluorescence polarization displacement. AID 720509, 2013. Fibrinogen beta chain (Homo sapiens), P02675;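 active = inhibition above a per-campaign cutoff: mean of compounds within control limits plus 3 SD, cut at about 15% in these data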;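 also: 0% = median of all compound wells on the plate and 100% = blocking peptide control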
Target sequence (P02675 whole entry, looked up): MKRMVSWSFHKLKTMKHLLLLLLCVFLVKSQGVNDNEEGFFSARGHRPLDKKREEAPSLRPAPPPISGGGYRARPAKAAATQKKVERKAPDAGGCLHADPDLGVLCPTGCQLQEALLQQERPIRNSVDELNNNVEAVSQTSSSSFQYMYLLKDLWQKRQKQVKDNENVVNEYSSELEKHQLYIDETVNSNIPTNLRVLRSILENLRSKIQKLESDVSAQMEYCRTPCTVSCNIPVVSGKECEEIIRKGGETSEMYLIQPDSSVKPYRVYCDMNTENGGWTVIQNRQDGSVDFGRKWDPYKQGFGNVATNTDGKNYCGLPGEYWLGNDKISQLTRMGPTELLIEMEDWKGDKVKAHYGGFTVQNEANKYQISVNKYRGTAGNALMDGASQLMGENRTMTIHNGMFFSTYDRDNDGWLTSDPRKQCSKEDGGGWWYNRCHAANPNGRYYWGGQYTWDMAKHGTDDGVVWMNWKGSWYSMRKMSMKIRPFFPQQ
Arr AP2 block – inhibitors of beta-arrestin/AP2 binding, primary screen, biochemical, GPCR trafficking, flow cytometry | FITC-arrestin peptide / GST-AP2 beads; AP2 beta2 appendage carries R879A mutation | actives 0.31% (n = 340,000) | AID 504490, 2011 | inhibition, % at 10 µM | beta-arrestin 1 C-terminal peptide binding to AP2 beta2-adaptin appendage (human);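 active = inhibition above a set limit, near 3 SD of compounds lacking own fluorescence, cut at about 54% in these data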;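 also: plate controls were DMSO wells for no effect and 5 µM unlabelled arrestin peptide for full effect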
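Material – AP2 appendage R879A on GSH beads · Buffer or medium – PBS with 0.05% Tween 20 and 0.1% BSA · Probe or stimulus – fluorescein-tagged arrestin peptide at 50 nM final · Incubation – compound with beads 12 min RT, then probe 1 h RT · Detection – high-throughput flow cytometry of beads, ex 488, em 535 nm · Evaluation – percent response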
Tn7 DDE FP – inhibitors of Tn7 peptide binding to fibrin DD(E), primary screen, biochemical, fluorescence polarization, human fibrin, Tn7 probe; FP displacement of FITC-Tn7 peptide from fibrin DD(E); 0% = median of compound wells per plate; Fibrinogen beta chain (Homo sapiens), P02675; AID 720508, 2013; actives 0.13% (n = 370,000); inhibition, % at 8.3 µM;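 active = inhibition above the mean of compounds falling within the control limits plus 3 SD of them, cut at about 14% in these data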;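 also: 0% = plate median of compound wells and 100% = 10 µM Aha-Tn7 peptide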
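Test system – human fibrin DD(E) · Times – 10 min preincubation, 3 h with tracer, room temperature · Detection – fluorescence polarization of the labelled Tn7 tracer · Measure – percent inhibition normalized to high-control wells · Benchmarks – high control wells with 10 µM unlabelled Aha-Tn7 peptide (full inhibition) · Repeats – singlicate testing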
CAL PDZ FP-2 – untagged CAL PDZ binding inhibitors, primary screen, biochemical, fluorescence polarization, HTS | actives 0.92% (n = 300,000) | purified CAL PDZ, TMR-peptide fluorescence polarization, 1 h | inhibition, % at 24.9 µM | AID 602252, 2012;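 active = mean inhibition of at least 30% with at least half of replicates also reaching 30%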;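 also: 0% = DMSO neutral control and 100% = excess unlabeled competitor peptide PRC23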
The depositor's hits bear a star. This is a sample that favours compounds with a hit; in the whole collection about 1.4% have one here.

For C[C@H]1[C@@H]2C[C@@]3(O[C@H](c4ccccn4)N=C3C[C@@H]1c1ccccc1)N(Cc1ccncc1)C2=O the results were DDE Tn6 FP inh -9 and Tn7 DDE FP 3.
Screening COC(=O)C1CN(Cc2ccccc2)CCS(=O)(=O)N1Cc1ccccc1 (stereo not given) returned DDE Tn6 FP inh -4 and Tn7 DDE FP -3.
`COc1ccc(OC)c(-c2nc(CN3CCN(C(=O)c4ccco4)CC3)c(C)o2)c1` gave CAL PDZ FP-1 -3, DDE Tn6 FP inh 4, Arr AP2 block -9, Tn7 DDE FP -5 and CAL PDZ FP-2 -1.
Screening Nc1cc(=O)[nH]c(SCC(=O)N2N=C(c3ccc4ccccc4c3)CC2c2ccccc2)n1 (stereo not given) returned CAL PDZ FP-1 0, DDE Tn6 FP inh -2, Arr AP2 block -5, Tn7 DDE FP -3 and CAL PDZ FP-2 32*.
For CC(NCc1ccco1)C(=O)N1CCCC1 (stereo not given) the results were DDE Tn6 FP inh -1 and Tn7 DDE FP 3.
For COC(=O)c1cc2c(c3c4cc(F)ccc4n(S(=O)(=O)c4ccc(C)cc4)c13)C(=O)N(Cc1ccc(C(F)(F)F)cc1)C2 the results were DDE Tn6 FP inh 6 and Tn7 DDE FP 6.
For CC(C)(C)C1CCC(=NNC(=S)Nc2cccnc2)CC1 (stereo not given) the results were CAL PDZ FP-1 0, DDE Tn6 FP inh 2, Arr AP2 block -7, Tn7 DDE FP -4 and CAL PDZ FP-2 -2.
`Cc1cc2ncn(S(=O)(=O)N3CCOCC3)c2cc1C` gave CAL PDZ FP-1 -1, DDE Tn6 FP inh 5, Arr AP2 block 24, Tn7 DDE FP -2 and CAL PDZ FP-2 -4.
For CCN(C(=O)c1ccc(=O)n(C)n1)c1c(N)n(Cc2ccccc2)c(=O)[nH]c1=O the results were CAL PDZ FP-1 1, DDE Tn6 FP inh 8, Arr AP2 block -6, Tn7 DDE FP 4 and CAL PDZ FP-2 38*.
For FC(F)Oc1ccc(NC(=S)NCc2nc3ccccc3[nH]2)cc1 the results were CAL PDZ FP-1 -2, DDE Tn6 FP inh -7, Arr AP2 block -15, Tn7 DDE FP 4 and CAL PDZ FP-2 41*.
`CC1=CC2=C(OC1N(C)C)c1cccc3cccc(c13)C2=O` (stereo not given) gave Arr AP2 block -2 and CAL PDZ FP-2 39*.
Screening CCOc1cc(C)c(Cl)cc1S(=O)(=O)N(CC)CC returned CAL PDZ FP-1 -1, DDE Tn6 FP inh -2, Arr AP2 block -5, Tn7 DDE FP 0 and CAL PDZ FP-2 74*.
For CCOc1ccc(C(=O)NC2CC3CCCC(C2)N3Cc2ccccc2)cc1 (stereo not given) the results were CAL PDZ FP-1 50*, DDE Tn6 FP inh 2, Arr AP2 block -2, Tn7 DDE FP -4 and CAL PDZ FP-2 -2.
CN(C)CCCn1c2c3ccccc3ccc2c2oc(=O)c3ccccc3c21 was read as CAL PDZ FP-1 1, DDE Tn6 FP inh 8, Arr AP2 block 3, Tn7 DDE FP 17* and CAL PDZ FP-2 -2.
`COC(=O)c1cc(OC)c(OC)cc1NC(=O)CN1C(=O)c2ccccc2C1=O` gave CAL PDZ FP-1 -1, DDE Tn6 FP inh 7, Arr AP2 block 4, Tn7 DDE FP 1 and CAL PDZ FP-2 -3.
COC(=O)c1cc(-c2ccccc2OC)c(=O)n2c1CCC2 was read as DDE Tn6 FP inh -7 and Tn7 DDE FP 1.
For O=c1ccc2cc3c4c(c2o1)CCCN4CCC3 the results were CAL PDZ FP-1 0, DDE Tn6 FP inh 7, Arr AP2 block 17, Tn7 DDE FP 23* and CAL PDZ FP-2 5.
COc1ccc(-c2noc(-c3ccccc3C(=O)NCC3CCCO3)n2)cc1 (stereo not given) was read as CAL PDZ FP-1 -1, DDE Tn6 FP inh 2, Arr AP2 block 7, Tn7 DDE FP -9 and CAL PDZ FP-2 70*.
For CN1CCN(C(=O)c2cc(Cl)cc(Cl)c2)CC1 the results were DDE Tn6 FP inh -7, Arr AP2 block -21, Tn7 DDE FP 1 and CAL PDZ FP-2 64*.
`CCCCNC(=O)C[C@H]1C[C@@]2(C(=O)OC)C(=C[C@H](C(C)C)O[C@@H]2C2CC2)N(Cc2ccc3c(c2)OCO3)C1=O` gave DDE Tn6 FP inh -6 and Tn7 DDE FP -5.
For O=C(NC(N1CCOCC1)C(Cl)(Cl)Cl)c1ccc(F)cc1 (stereo not given) the results were CAL PDZ FP-1 1, DDE Tn6 FP inh -12, Arr AP2 block -24, Tn7 DDE FP 2 and CAL PDZ FP-2 76*.
O=c1[nH]c(=O)n(C2CCCCCC2)c(O)c1C=NCc1ccc(F)cc1 was read as CAL PDZ FP-1 -7, DDE Tn6 FP inh -10, Arr AP2 block -4, Tn7 DDE FP -4 and CAL PDZ FP-2 34*.
O=C1NC(=S)S/C1=C\c1cc(Cl)cc(Cl)c1O was read as CAL PDZ FP-1 1, DDE Tn6 FP inh 25*, Arr AP2 block -3, Tn7 DDE FP -12 and CAL PDZ FP-2 -30.
`CCCCc1cc(=O)oc2c3c(cc(OCC(=O)NCCCO)c12)OC(C)(C)CC3` gave CAL PDZ FP-1 1, DDE Tn6 FP inh 0, Arr AP2 block 12, Tn7 DDE FP 0 and CAL PDZ FP-2 -3.
`Cc1[nH]c2ccccc2c1C(=O)CCl` gave CAL PDZ FP-1 -1, DDE Tn6 FP inh 1, Arr AP2 block 16, Tn7 DDE FP 6 and CAL PDZ FP-2 63*.
`N=c1c2c(ccn1CCCc1ccccc1)Oc1ccc3ccccc3c1C2c1ccccc1` (stereo not given) gave DDE Tn6 FP inh -5 and Tn7 DDE FP 8.
`O=C(Nc1ccncc1)C1CCN(S(=O)(=O)c2cccs2)CC1` gave CAL PDZ FP-1 -2, DDE Tn6 FP inh -8, Arr AP2 block -20, Tn7 DDE FP -1 and CAL PDZ FP-2 -3.
`CC[C@]12c3[nH]c4cc(CCC(=O)N(C)C)ccc4c3CCN1C(=O)[C@@H](CC(=O)NCCCOC)C[C@@H]2C(=O)N1CCN(C(=O)C2CC2)CC1` gave CAL PDZ FP-1 0, DDE Tn6 FP inh 1, Arr AP2 block -15, Tn7 DDE FP -2 and CAL PDZ FP-2 32*.
